Values joined by “and” are separate entries in the source; they are usually repeats but may differ in a detail not shown here. Equal values may be shown once. Marks after values point to notes of the source that are not given here.
Columns and labels:
[1] = test system: rabbit reticulocyte lysates (RRLs); test: Translation efficiency of capped luciferase mRNA in RRL; format: biochemical; conditions: for relative cap-dependent translation efficiency: ApppG-capped mRNA translation subtracted before normalization to m^7GpppG; for relative translation efficiency: luciferase mRNA capped with the analog, normalized to m^7GpppG-capped mRNA
Procedure, shortened: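 Capped, polyadenylated luciferase mRNAs were made with SP6 polymerase from a PCR template, then DNase-treated and purified. Flexi RRL (40% lysate, 0.01 mM amino acids, 1 mM Mg acetate, 190 mM K acetate) was preincubated 60 min at 30°C, then translated 60 min at 30°C with four mRNA concentrations. Luminescence versus mRNA was linearly fitted and normalized to m7GpppG-capped mRNA, optionally after subtracting ApppG-capped mRNA. Means are from 2–3 repeats of each of two mRNA syntheses.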

S. pombe Dcp1/2 complex = test: Decapping assay of short capped transcripts with SpDcp1/2; format: biochemical, Schizosaccharomyces pombe; conditions: 34 nt RNA capped with the analog, SpDcp1/2 complex, 30°C
Procedure, shortened: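 Short 34-nt capped RNAs were transcribed with […] from EcoRI-linearized pSP-luc+. NTPs were 0.1 mM final and cap dinucleotide 0.5 mM final, for 45 min at 37°C, then DNase-treated and column-purified. 20 ng RNA was digested with 50 or 200 nM S. pombe Dcp1/2 in 10 mM Hepes pH 7.5, 100 mM KOAc, 2 mM Mg(OAc)2, 2 mM DTT at 30°C. No-enzyme controls were run. Products were separated on 15% PAGE/7 M urea with SYBR Gold. Decapping % is upper-band loss over upper plus lower bands, mean ± SD of two experiments.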

mouse eIF4E = conditions: 20°C, cited from earlier work; for ΔG°: Gibbs free energy of binding; for KAS (cap–eIF4E): equilibrium association constant, mouse eIF4E
mammalian cells = conditions: mRNA capped with the analog; cited from earlier work

Row | Molecule | relative cap-dependent translation efficiency [1] | relative translation efficiency [1] | Decapping % 5 min (S. pombe Dcp1/2 complex) | Decapping % 15 min (S. pombe Dcp1/2 complex) | Decapping % 30 min (S. pombe Dcp1/2 complex) | ΔG° (mouse eIF4E) | KAS (cap–eIF4E) (mouse eIF4E) | mRNA half-life (mammalian cells)
1 | CO[C@@H]1[C@H](O)[C@@H](COP(=O)(O)OP(=O)([O-])OP(=O)(O)OC[C@H]2O[C@@H](n3cnc4c(=O)[nH]c(N)nc43)[C@H](O)[C@@H]2O)O[C@H]1n1c[n+](C)c2c(O)nc(N)nc21 [m2^7,2′-OGpppG] | 1.96 ± 0.43 | 1.81 ± 0.32 | 68.9 ± 0.4% | 78.6 ± 2.4% | 79.7 ± 7.5% | −9.42 ± 0.02^b kcal·mol^−1 |  | 2.58 ± 0.15 h
2 | CO[C@@H]1[C@H](O)[C@@H](COP(=O)(O)OP(=O)([O-])OP(=O)(O)OP(=O)(O)OC[C@H]2O[C@@H](n3cnc4c(=O)[nH]c(N)nc43)[C@H](O)[C@@H]2O)O[C@H]1n1c[n+](C)c2c(O)nc(N)nc21 [m2^7,2′-OGppppG] | 1.94 ± 0.56 | 1.79 ± 0.43 | 73.4 ± 7.6% | 78.4 ± 9.4% | 82.9 ± 11.3% | −10.73 ± 0.04^b kcal·mol^−1 | 99.8 ± 6.0^b μM^−1 | 
3 | CO[C@H]1[C@@H](O)[C@H]([n+]2cn(C)c3c(=O)[nH]c(N)nc32)O[C@@H]1COP(=O)([O-])OP(=O)(O)OP(=O)(O)OC[C@H]1O[C@@H](n2cnc3c(=O)[nH]c(N)nc32)[C@H](O)[C@@H]1O [m2^7,3′-OGpppG] | 1.99 ± 0.81 | 1.83 ± 0.64 |  |  |  | −9.40 ± 0.02^a kcal·mol^−1 | 10.2 ± 0.3^a μM^−1 | 
4 | C[n+]1cn(C2OC(COP(=O)(O)OP(=O)(O)OP(=O)(O)OP(=O)(O)OP(=O)(O)OCC3OC(n4cnc5c(=O)[nH]c(N)nc54)C(O)C3O)C(O)C2O)c2nc(N)[nH]c(=O)c21 (stereo not drawn) [m^7Gp5G] |  |  |  |  |  | −11.71 ± 0.06^b kcal·mol^−1 | 543 ± 55^b μM^−1 | 
5 | Cn1c[n+]([C@@H]2O[C@H](COP(=O)(O)OP(=O)([O-])OP(=O)(O)OC[C@H]3O[C@@H](n4cnc5c(=O)[nH]c(N)nc54)[C@H](O)[C@@H]3O)[C@@H](O)[C@H]2O)c2nc(N)[nH]c(=O)c21 [m^7GpppG] | 1 | 1 |  |  |  | −9.35 ± 0.03^a kcal·mol^−1 | 9.4 ± 0.4 μM^−1 and 9.4 ± 0.4^a μM^−1 | 
6 | m2^7,2′-OGpppSpG [m2^7,2′-OGpppSpG D1D2] |  |  | 72.7 ± 1.9% | 78.3 ± 1.0% | 79.5 ± 3.5% | −10.99 ± 0.01^c kcal·mol^−1 | 158 ± 2^c μM^−1 | 

Now from value to molecule, other results behind:

Row | relative cap-dependent translation efficiency [1] | relative translation efficiency [1] | Molecule | Decapping % 5 min (S. pombe Dcp1/2 complex) | Decapping % 15 min (S. pombe Dcp1/2 complex) | Decapping % 30 min (S. pombe Dcp1/2 complex) | ΔG° (mouse eIF4E) | KAS (cap–eIF4E) (mouse eIF4E) | mRNA half-life (mammalian cells)
7 | 2.80 ± 0.83 | 2.51 ± 0.59 | COC1C(O)[C@@H](COP(=O)(O)OP(=O)([S-])OP(=O)(O)OP(=O)(O)OC[C@H]2O[C@@H](n3cnc4c(=O)[nH]c(N)nc43)C(O)C2O)O[C@H]1n1c[n+](C)c2c(O)nc(N)nc21 (mixture of isomers) [m2^7,2′-OGppSppG D1D2, m2^7,2′-OGppSppG] | 57.9 ± 14.6% | 65.6 ± 18.0% | 71.6 ± 17.2% | −11.33 ± 0.02^c kcal·mol^−1 | 282 ± 12^c μM^−1 | 
8 | 2.27 ± 0.10 | 2.07 ± 0.18 | CO[C@@H]1[C@H](O)[C@@H](COP(=O)([O-])OP(O)(=S)OP(=O)(O)OC[C@H]2O[C@@H](n3cnc4c(=O)[nH]c(N)nc43)[C@H](O)[C@@H]2O)O[C@H]1[n+]1cn(C)c2c(=O)[nH]c(N)nc21 (single isomer, unassigned) [m2^7,2′-OGppSpG D1, m2^7,2′-OGppSpG] | 47.5 ± 9.0% | 56.1 ± 11.5% | 60.9 ± 12.1% | −10.23 ± 0.02^a kcal·mol^−1 | 43.1 ± 1.4 μM^−1 and 43.1 ± 1.4^a μM^−1 | 3.08 ± 0.333 h
9 | 2.83 ± 0.26 | 2.54 ± 0.66 | CO[C@@H]1[C@H](O)[C@@H](COP(=O)([O-])OP(O)(=S)OP(=O)(O)OC[C@H]2O[C@@H](n3cnc4c(=O)[nH]c(N)nc43)[C@H](O)[C@@H]2O)O[C@H]1[n+]1cn(C)c2c(=O)[nH]c(N)nc21 (single isomer, unassigned) [m2^7,2′-OGppSpG D2, m2^7,2′-OGppSpG] | 47.3 ± 10.6% | 51.4 ± 15.6% | 57.4 ± 10.7% | −9.77 ± 0.07^a kcal·mol^−1 | 19.3 ± 2.2^a μM^−1 | 4.28 ± 0.067 h
10 | 0.00 | 0.16 ± 0.04 | Nc1nc2c(ncn2[C@@H]2O[C@H](COP(=O)(O)OP(=O)(O)OP(=O)(O)OC[C@H]3O[C@@H](n4cnc5c(N)ncnc54)[C@H](O)[C@@H]3O)[C@@H](O)[C@H]2O)c(=O)[nH]1 [ApppG] |  |  |  |  |  | 

Reference: article PMC5175369 (Nucleic Acids Research, 2016)
